PolyA inh: blocks polyadenylation in yeast reporter cells. AID 1875. S. cerevisiae SKY197-pL101 polyadenylation reporter, beta-gal luminescence; efflux-impaired pdr1/pdr3 knockout yeast; score 100 = 6 SD above DMSO. activity score, % at 12 µM. 300,000 compounds, 0.02% hits;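 active means lowest replicate activity score at least 50, where 100 means six control SD above control mean; inconclusive means lowest score under 50 but half or more replicates reach 50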;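 further: yeast exposed to compound for 9 h at 30 °C; higher score means more reporter readthrough which indicates perturbed polyadenylation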
CHT allo act: human CHT allosteric activation; Q9GZV3; CHT-expressing cells, membrane potential dye, choline EC20; active compounds read high; LV-AA mutant CHT in HEK293 cells; B-score at 10 µM; 310,000 compounds, 0.49% hits;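 active means initial fluorescence not abnormally high and integrated response B-score, plate-corrected, over 3 SD above library mean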
Target sequence (Q9GZV3 whole entry, looked up): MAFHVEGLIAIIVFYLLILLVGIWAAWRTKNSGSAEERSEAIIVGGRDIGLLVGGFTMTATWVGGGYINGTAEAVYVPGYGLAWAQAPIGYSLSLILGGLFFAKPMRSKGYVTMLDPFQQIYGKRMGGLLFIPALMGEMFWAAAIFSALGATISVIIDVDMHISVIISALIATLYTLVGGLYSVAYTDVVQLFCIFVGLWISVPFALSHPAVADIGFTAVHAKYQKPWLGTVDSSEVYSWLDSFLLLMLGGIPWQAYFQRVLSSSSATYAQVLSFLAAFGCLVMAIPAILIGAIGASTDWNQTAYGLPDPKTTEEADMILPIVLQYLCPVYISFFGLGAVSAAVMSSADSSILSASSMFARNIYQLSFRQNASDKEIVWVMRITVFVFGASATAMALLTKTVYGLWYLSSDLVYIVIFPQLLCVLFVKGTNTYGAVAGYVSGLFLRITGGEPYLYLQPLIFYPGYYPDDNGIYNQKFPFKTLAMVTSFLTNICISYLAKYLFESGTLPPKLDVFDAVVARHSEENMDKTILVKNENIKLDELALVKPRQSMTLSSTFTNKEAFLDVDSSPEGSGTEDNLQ
CHT block: inhibits the human high affinity choline transporter; CHT-expressing cells, membrane potential dye, choline response; active compounds read low; B-score at 10 µM; Q9GZV3; 310,000 compounds, 0.86% hits;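 active means B-score over 3 SD under the library average, and starting fluorescence ratio not unusually high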;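 further: choline stimulus applied at its EC90 after an EC20 pre-addition; B-score computed on integrated fluorescence ratio after choline addition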
T cruzi inh: blocks replication of Trypanosoma cruzi; T. cruzi beta-gal in NIH3T3, luminescence, 90 h; inhibition, % (concentration not given with the values); 300,000 compounds, 1.4% hits;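 active means mean inhibition across valid replicates above about 55%, limit read from the data; inconclusive means mean below that limit but half or more replicates reach it; inactive means mean below it, under half of replicates reach it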;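 further: signal also drops with host cell toxicity which is not excluded here; higher percent means less beta-gal luminescence so fewer parasites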
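Material: NIH/3T3 host cells with β-galactosidase reporter T. cruzi; Input: 5,000 host fibroblasts per well; Medium: DMEM, 2% fetal bovine serum; Compound: 50 nL DMSO compound solution per well; Schedule: 3 h host attachment, then at least 90 h co-culture; Detection: luminescent β-galactosidase signal after 60 min lysis.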
CHT block conf: human CHT inhibition, confirmatory screen. shares compounds with CHT block. CHT-expressing cells, choline membrane potential dye; LV-to-AA substituted CHT, HEK293 cells. CHT activity remaining % of control (active compounds read low), % at 10 µM. 2,400 compounds, 70% hits;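 active means choline transporter activity left, mean of duplicates at 10 µM, below buffer-only control mean minus 3 SD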;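 further: depolarization triggered by choline at its EC90 following an EC20 pre-addition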
HEK293 CHT ctr: activity in parental HEK293 cells lacking CHT | shares compounds with CHT block | membrane potential dye, choline response; active = decrease or increase beyond buffer ±3SD | membrane potential ratio readout (active if shifted either direction beyond buffer ±3SD; no single direction) at 10 µM | 2,400 compounds, 4% hits | AID 493222;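 further: parental cells lack the transporter so any hit is non-specific; ratio is peak minus trough fluorescence over baseline after EC90 choline challenge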
Numbers stand for hits; 0 = inactive; ? = inconclusive; - = no result shown. The list is not random: actives were taken first. Their share in the collection is about 2.6%.

SMILES	PolyA inh	CHT allo act	CHT block	T cruzi inh	CHT block conf	HEK293 CHT ctr
CCOC(=O)c1c(N)c2cc([N+](=O)[O-])ccc2n1C	0	0	0	0	-	-
CCOc1cc(C(c2c(O)nc(SC)[nH]c2=O)c2c(O)nc(SC)[nH]c2=O)ccc1O	0	0	0	0	-	-
NC(=O)C1=C[C@H](c2csc3ccccc23)C[C@H](OCCCCO)O1	0	0	0	0	-	-
Nc1c(C(=O)NCCN2CCOCC2)c2nc3ccccc3nc2n1CCc1ccccc1F	0	0	-7.8	0	30%	0
O=C(Nc1ccc2c(c1)CCC2)c1ccccc1	0	0	0	0	-	-
CCc1ccc(N=c2c([N+](=O)[O-])nn(-c3ccc4c(c3)OCCO4)n2O)cc1	0	0	-6.3	62	69%	0
CC(=O)Nc1ccc(S(=O)(=O)N2CCC(c3nnc(-c4ccc(C)cc4)o3)CC2)cc1	0	0	0	0	-	-
CC(C)Cc1ccc(CN2CCCC(NC(=O)CCN3CCOCC3)C2)cc1 (stereo not given)	0	0	0	0	-	-
O=C(CCN1CCN(Cc2ccccc2)CC1)NNC(=O)Nc1cccc([N+](=O)[O-])c1	0	0	0	0	-	-
CN1CCc2ccc(NC(=O)c3ccc(C(F)(F)F)cc3)cc2C1	0	0	0	0	-	-
CC/C(=N\NC(=O)C1CCCC1)c1cccc(Br)c1	-	0	0	-	-	-
Cc1nc(SCC(=O)NC(=O)NC2CCCCC2)nc(C)c1C	0	0	-11	0	3.3%	0
O=C1CCN(CCc2ccccc2)CCN1CCSc1ccccc1	0	0	-5	0	50%	0
CCN1CCN(S(=O)(=O)c2ccc(Cl)c(C(=O)N(C)Cc3ccc(Cl)cc3Cl)c2)CC1	0	0	0	0	-	-
Cc1ccccc1OCCSc1nnc(C)n1-c1ccccc1	0	0	-5.2	0	0	0
Oc1ccc(CN2CCC(Cc3ccccc3)CC2)c2cccnc12	0	-	-	0	-	-
CCCn1nc(NS(=O)(=O)c2cccc3nonc23)c2cc3cccc(C)c3nc21	0	0	-6.3	0	54%	0
COc1ccc(CCNC(=O)c2c(O)c3ccccc3[nH]c2=O)cc1	0	0	0	0	-	-
Cc1ccc(NC(=O)COC(=O)C2CSC3(C)CCC(=O)N23)cc1S(=O)(=O)N1CCOCC1 (stereo not given)	0	0	-7.3	0	0	0
CCCCCc1ccc(OCCCC[n+]2ccccc2)c(CCCCC)c1	0	0	0	0	-	-
COC(=O)c1cccc(NC(=O)c2ccc(S(=O)(=O)N3CCN(C)CC3)cc2)c1	0	0	-5.1	0	33%	0
COc1ccc(S(=O)(=O)N2CCOC23CCN(S(=O)(=O)c2ccccc2)CC3)cc1	0	0	0	0	-	-
COc1ccc(C(CNC(=O)c2cc(S(=O)(=O)NCc3ccccc3)ccc2C)N2CCOCC2)cc1 (stereo not given)	0	0	-10	0	19%	0
CN(C)CCN(C(=O)c1ccc(C(=O)c2ccccc2)cc1)c1nc2cc3c(cc2s1)OCO3	0	0	0	0	-	-
Cc1ccc2c(c1)C(=O)C(=O)N2CC(=O)Nc1ccccc1NC(=O)c1ccccn1	0	0	0	0	-	-
SMILES	PolyA inh	CHT allo act	CHT block	T cruzi inh	CHT block conf	HEK293 CHT ctr
c1ccc(C[n+]2csc3ccccc32)cc1	0	0	0	0	-	-
CCN(CC)CCCCCCCCOC(=O)c1cc(OC)c(OC)c(OC)c1	-	0	-5.4	-	20%	0
S=c1[nH]c2cc(Cl)ccc2s1	0	0	-5	0	54%	0
Cc1cc2[nH]c3ccccc3c2c(C)n1	0	0	-7.3	0	34%	0
C=CCn1cc(C(=O)NCCCN(CC)CC)c(=O)c2cc(S(=O)(=O)N3CCC(C)CC3)ccc21	0	0	-8.6	0	26%	0
COc1ccc(Nc2nc3ccccc3n2C)cc1	0	0	-6.5	0	53%	0
N#CCCN(C(=O)COC(=O)CNC(=O)c1cccs1)c1ccc(F)cc1	0	0	0	0	-	-
COc1ccccc1NC(=S)N(Cc1ccc(C)cc1)Cc1cccnc1	0	0	0	0	-	-
O=C(Nc1nc(-c2cccs2)c(C(=O)C(F)(F)F)s1)c1ccco1	0	0	-5.2	0	0	0
CCOC(=O)c1c(C)[nH]c(C)c1S(=O)(=O)N1CCN(c2ccc(F)cc2)CC1	0	0	0	0	-	-
CCOC(=O)c1cnc2c(C(F)(F)F)cccc2c1N1CCOCC1	0	0	-5.8	0	52%	0
CCSc1nnc(NC(=O)C(C)(C(F)(F)F)C(F)(F)F)s1	0	0	-8.8	0	70%	0
O=C(c1ccc(COc2ccccc2[N+](=O)[O-])o1)N1CCCCCC1	0	0	-6.1	0	69%	0
COc1cccc(OCCSc2nnc3sc4ccccc4n23)c1	0	0	-8.7	0	0	0
CC1(C)Cc2c(cnn2-c2ccc(F)cc2)C(NC(=O)CN2CCCC2=O)C1 (stereo not given)	0	0	0	0	-	-
O=[N+]([O-])c1cc(Cl)ccc1-c1nc(-c2ccncc2)no1	0	0	0	0	-	-
CCn1c(SCC(=O)N(C)c2ccccc2)nc2c([nH]c3ccccc32)c1=O	0	0	0	0	-	-
CC(=O)C(Sc1nc(N(C)C)nc(N(C)C)n1)C(=O)Nc1ccccc1 (stereo not given)	0	0	0	0	-	-
COc1ccccc1NC(=O)/C(C#N)=C/c1ccc(OCCN2CCOCC2)c(OC)c1	0	0	-6	0	0	0
Cn1c(=NC(=O)c2ccco2)sc2ccccc21	0	0	0	0	-	-
COCC1CCCN(C(=O)c2ccc3nc(Cc4cccc(Cl)c4)oc3c2)C1 (stereo not given)	0	0	0	0	-	-
C/C(=N\OCC(=O)Nc1ccccc1C(=O)O)c1cccs1	0	0	-6.2	0	44%	0
CC(/C=N/NC(=O)c1cc(-c2ccncc2)nc2ccccc12)=C\c1ccco1	0	0	-7.5	0	40%	0
Cc1nn(CC2CC2)c(=O)n1-c1ccc(Oc2ccccc2)cc1	0	0	-12	0	59%	0
CN(C(=O)c1ccccc1Cl)C1CCCCC1	-	0	-6.7	0	0	0
O=C(NCCN1CCN(c2ccc([N+](=O)[O-])cc2)CC1)NCc1ccccc1	0	0	0	0	-	-
CC(C)(C)C(=O)N1CCN(c2ccc(NC(=O)c3ccc([N+](=O)[O-])o3)cc2)CC1	0	0	0	0	-	-
CCOC(=O)N/N=C/c1ccc(OCCSc2ccc(Cl)cc2)c(OCC)c1	0	0	-5	0	0	0
Cc1nc(N)c(CC(Br)CBr)c(Cl)n1 (stereo not given)	0	0	0	0	-	-
O=S(=O)(c1ccc(F)cc1)N1CCC2(CC1)OCCN2S(=O)(=O)c1cccs1	0	0	0	0	-	-

Screening data (PubChem)
